# Reference: ChEMBL document CHEMBL1165950, “Design and synthesis of new potent anticancer pyrazoles with high FLT3 kinase inhibitory selectivity” (Bioorg Med Chem, 2010)
# How the values were obtained:
# Type in all cases: functional
# A549 = assay: Growth inhibition of human A549 cells after 48 hrs by sulforhodamine B assay; settings: A549, 48 h
# Outline: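 NCI five-dose SRB assay in RPMI 1640 with 5% FBS and 2 mM L-glutamine. Cells were preincubated 24 h, then exposed 48 h at 37 °C to five concentrations (10-fold or half-log serial dilutions from DMSO stocks). TCA fixation, SRB staining, and absorbance at 515 nm followed. IC50 was taken where [(Ti−Tz)/(C−Tz)]×100 = 50, with Tz as time-zero cell density.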
# SF-295 [1] = assay: Growth inhibition of human SF295 cells after 48 hrs by sulforhodamine B assay; settings: SF-295, 48 h; for CC50: read-out: LC50 (the source's name)
# Outline: (§1)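 NCI 60-cell screen, five-dose mode. Cells grown in RPMI 1640 with 5% FBS and 2 mM L-glutamine and plated at 5000-40,000 cells/well according to doubling time. After 24 h preincubation, a Tz plate was TCA-fixed. Five concentrations (10-fold or 1/2 log dilutions) were applied for 48 h at 37 °C. SRB staining read at 515 nm. IC50 taken from [(Ti-Tz)/(C-Tz)]×100 = 50.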
# SNB-19 = assay: Cytotoxicity against human SNB19 cells assessed as cell growth at 10 uM after 48 hrs by sulforhodamine B assay; settings: SNB-19, 48 h, read-out: Activity
# COLO 205 [2] = assay: Cytotoxicity against human COLO205 cells assessed as cell growth at 100 nM after 48 hrs by sulforhodamine B assay; settings: COLO 205, 48 h, read-out: Activity
# BT-549 = assay: Cytotoxicity against human BT549 cells assessed as cell growth at 10 uM; settings: read-out: Activity
# Outline: (§2)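 Single-dose NCI-60 screen at 10 µM. Cells were grown in RPMI 1640 with 5% FBS and 2 mM L-glutamine, then treated for 48 h at 37 °C. Protein was measured by SRB staining with absorbance at 515 nm. Percentage growth was recorded, and inhibition percentage was calculated as 100 minus growth percentage.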
# K562 = assay: Growth inhibition of human K562 cells after 48 hrs by sulforhodamine B assay; settings: K562, 48 h; outline: as §1
# [3] = Cytotoxicity against human Hs 578T cells assessed as cell growth at 10 uM; settings: read-out: Activity; outline: as §2
# M14 [4] = assay: Cytotoxicity against human M14 cells assessed as cell growth at 10 uM after 48 hrs by sulforhodamine B assay; settings: M14, 48 h, read-out: Activity
# KM12 = assay: Cytotoxicity against human KM12 cells assessed as cell growth at 100 nM after 48 hrs by sulforhodamine B assay; settings: KM12, 48 h, read-out: Activity
# TK-10 [5] = assay: Cytotoxicity against human TK10 cells assessed as cell growth at 10 uM; settings: read-out: Activity
# Outline: (§3)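 NCI-60 screen: cells grown in RPMI 1640 with 5% FBS and 2 mM L-glutamine, plated at 5000–40,000 cells/well according to doubling time, and preincubated 24 h at 37 °C, 5% CO2. The single 10 µM dose (DMSO stock) was added, then incubated 48 h. Cells were TCA-fixed and stained with 0.4% SRB, read at 515 nm, and growth % calculated against time-zero and control plates.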
# SK-OV-3 [6] = assay: Cytotoxicity against human SKOV3 cells assessed as cell growth at 0.01 uM after 48 hrs by sulforhodamine B assay; settings: SK-OV-3, 48 h, read-out: Activity
# SN12C = assay: Cytotoxicity against human SN12C cells assessed as cell growth at 1 uM after 48 hrs by sulforhodamine B assay; settings: read-out: Activity
# SK-MEL-5 [7] = assay: Cytotoxicity against human SK-MEL-5 cells assessed as cell growth at 10 uM after 48 hrs by sulforhodamine B assay; settings: SK-MEL-5, 48 h, read-out: Activity
# SK-OV-3 [8] = assay: Cytotoxicity against human SKOV3 cells assessed as cell growth at 10 uM after 48 hrs by sulforhodamine B assay; settings: SK-OV-3, 48 h, read-out: Activity
# COLO 205 [9] = assay: Cytotoxicity against human COLO205 cells assessed as cell growth at 10 uM; settings: read-out: Activity; outline: as §2
# TK-10 [10] = assay: Cytotoxicity against human TK10 cells assessed as cell growth at 0.001 uM after 48 hrs by sulforhodamine B assay; settings: TK-10, 48 h, read-out: Activity
# HCT-116 = assay: Cytotoxicity against human HCT116 cells assessed as cell growth at 0.001 uM after 48 hrs by sulforhodamine B assay; settings: HCT-116, 48 h, read-out: Activity
# SW-620 [11] = assay: Cytotoxicity against human SW620 cells assessed as cell growth at 10 uM after 48 hrs by sulforhodamine B assay; settings: SW-620, 48 h, read-out: Activity
# NCI-H522 [12] = assay: Growth inhibition of human NCI-H522 cells after 48 hrs by sulforhodamine B assay; settings: NCI-H522, 48 h; for CC50: read-out: LC50 (the source's name); outline: as §1
# NCI-H522 [13] = assay: Cytotoxicity against human NCI-H522 cells assessed as cell growth at 1 uM after 48 hrs by sulforhodamine B assay; settings: NCI-H522, 48 h, read-out: Activity
# SK-MEL-5 [14] = assay: Cytotoxicity against human SK-MEL-5 cells assessed as cell growth at 0.01 uM after 48 hrs by sulforhodamine B assay; settings: SK-MEL-5, 48 h, read-out: Activity
# SF-295 [15] = assay: Cytotoxicity against human SF295 cells assessed as cell growth at 1 uM after 48 hrs by sulforhodamine B assay; settings: SF-295, 48 h, read-out: Activity
# ACHN = assay: Cytotoxicity against human ACHN cells assessed as cell growth at 10 uM; settings: read-out: Activity; outline: as §2
# OVCAR-3 = assay: Cytotoxicity against human OVCAR-3 cells assessed as cell growth at 0.01 uM after 48 hrs by sulforhodamine B assay; settings: OVCAR-3, 48 h, read-out: Activity
# OVCAR-5 = assay: Cytotoxicity against human OVCAR5 cells assessed as cell growth at 1 uM after 48 hrs by sulforhodamine B assay; settings: OVCAR-5, 48 h, read-out: Activity
# M14 [16] = assay: Cytotoxicity against human M14 cells assessed as cell growth at 10 uM; settings: read-out: Activity; outline: as §3
# SK-MEL-5 [17] = assay: Cytotoxicity against human SK-MEL-5 cells assessed as cell growth at 100 nM after 48 hrs by sulforhodamine B assay; settings: SK-MEL-5, 48 h, read-out: Activity
# SW-620 [18] = assay: Cytotoxicity against human SW620 cells assessed as cell growth at 10 uM; settings: read-out: Activity; outline: as §3
# HOP-62 = assay: Cytotoxicity against human HOP62 cells assessed as cell growth at 10 uM after 48 hrs by sulforhodamine B assay; settings: HOP-62, 48 h, read-out: Activity
# [19] = Cytotoxicity against human RPMI8266 cells assessed as cell growth at 100 nM after 48 hrs by sulforhodamine B assay; settings: read-out: Activity
# IGROV-1 = assay: Cytotoxicity against human IGROV1 cells assessed as cell growth at 1 uM after 48 hrs by sulforhodamine B assay; settings: IGROV-1, 48 h, read-out: Activity
# MDA-MB-231 = assay: Cytotoxicity against human MDA-MB-231 cells assessed as cell growth at 0.01 uM after 48 hrs by sulforhodamine B assay; settings: MDA-MB-231, 48 h, read-out: Activity
# T47D = assay: Cytotoxicity against human T47D cells assessed as cell growth at 10 uM; settings: read-out: Activity; outline: as §3
smiles,measurement,setting,value
COc1cc(C)cc(-c2nn(CC#N)cc2-c2ccnc(-c3ccc(N(C)C)cc3)c2)c1,GI50,A549,0.583 µM
same,LC50,A549,> 100 µM
same,TGI,A549,483 µM
same,GI50,SF-295 [1],0.304 µM
same,TGI,SF-295 [1],1.91 µM
same,CC50,SF-295 [1],> 100 µM
same,growth at 10 µM,SNB-19,9%
same,growth at 0.1 µM,COLO 205 [2],-15%
same,growth at 10 µM,BT-549,-28.5%
same,GI50,K562,0.161 µM
same,LC50 (50% net cell kill),K562,> 100 µM
same,TGI,K562,> 100 µM
same,growth at 10 µM,[3],31.6%
same,growth at 10 µM,M14 [4],-16%
same,growth at 0.1 µM,KM12,10%
same,growth at 10 µM,TK-10 [5],34.7%
same,growth at 0.01 µM,SK-OV-3 [6],102%
same,growth at 1 µM,SN12C,8%
same,growth at 10 µM,SK-MEL-5 [7],-66%
same,growth at 10 µM,SK-OV-3 [8],-40%
same,growth at 10 µM,COLO 205 [9],-73.2%
same,growth at 0.001 µM,TK-10 [10],109%
same,growth at 0.001 µM,HCT-116,96%
same,growth at 10 µM,SW-620 [11],11%
same,GI50,NCI-H522 [12],0.196 µM
same,TGI,NCI-H522 [12],0.492 µM
same,CC50,NCI-H522 [12],3.24 µM
same,growth at 1 µM,NCI-H522 [13],-61%
same,growth at 0.01 µM,SK-MEL-5 [14],104%
same,growth at 1 µM,SF-295 [15],-7%
same,growth at 10 µM,ACHN,16%
same,growth at 0.01 µM,OVCAR-3,95%
same,growth at 1 µM,OVCAR-5,31%
same,growth at 10 µM,M14 [16],-10%
same,growth at 0.1 µM,SK-MEL-5 [17],-22%
same,growth at 10 µM,SW-620 [18],21.9%
same,growth at 10 µM,HOP-62,-13%
same,growth at 0.1 µM,[19],57%
same,growth at 1 µM,IGROV-1,5%
same,growth at 0.01 µM,MDA-MB-231,94%
same,growth at 10 µM,T47D,39%
Cc1cc(O)cc(-c2nn(CC#N)cc2-c2ccnc(-c3ccc(N(C)C)cc3)c2)c1,GI50,A549,4.18 µM
same,LC50,A549,> 100 µM
same,TGI,A549,54.5 µM
same,GI50,SF-295 [1],2.18 µM
same,TGI,SF-295 [1],8.71 µM
same,CC50,SF-295 [1],84.1 µM
same,growth at 10 µM,SNB-19,-15%
same,growth at 0.1 µM,COLO 205 [2],94%
same,growth at 10 µM,BT-549,31.8%
same,GI50,K562,2.55 µM
same,LC50 (50% net cell kill),K562,> 100 µM
same,TGI,K562,32.8 µM
same,growth at 10 µM,[3],47.7%
same,growth at 10 µM,M14 [4],-75%
same,growth at 0.1 µM,KM12,66%
same,growth at 10 µM,TK-10 [5],52.5%
same,growth at 0.01 µM,SK-OV-3 [6],98%
same,growth at 1 µM,SN12C,26%
same,growth at 10 µM,SK-MEL-5 [7],-93%
same,growth at 10 µM,SK-OV-3 [8],-38%
same,growth at 10 µM,COLO 205 [9],38.9%
same,growth at 0.001 µM,TK-10 [10],105%
same,growth at 0.001 µM,HCT-116,95%
same,growth at 10 µM,SW-620 [11],-33%
same,GI50,NCI-H522 [12],1.93 µM
same,TGI,NCI-H522 [12],7.14 µM
same,CC50,NCI-H522 [12],68.1 µM
same,growth at 1 µM,NCI-H522 [13],-13%
same,growth at 0.01 µM,SK-MEL-5 [14],90%
same,growth at 1 µM,SF-295 [15],-5%
same,growth at 10 µM,ACHN,31.2%
same,growth at 0.01 µM,OVCAR-3,91%
same,growth at 1 µM,OVCAR-5,64%
same,growth at 10 µM,M14 [16],6.66%
same,growth at 0.1 µM,SK-MEL-5 [17],82%
same,growth at 10 µM,SW-620 [18],25%
same,growth at 10 µM,HOP-62,-22%
same,growth at 0.1 µM,[19],96%
same,growth at 1 µM,IGROV-1,24%
same,growth at 0.01 µM,MDA-MB-231,98%
same,growth at 10 µM,T47D,17.7%
COc1cc(C)cc(-c2c(-c3ccnc(-c4ccc(N(C)C)cc4)c3)cnn2CC#N)c1,GI50,A549,0.155 µM
same,LC50,A549,> 100 µM
same,TGI,A549,> 100 µM
same,GI50,SF-295 [1],0.0529 µM
same,TGI,SF-295 [1],0.315 µM
same,CC50,SF-295 [1],> 100 µM
same,growth at 10 µM,SNB-19,35%
same,growth at 0.1 µM,COLO 205 [2],7%
same,growth at 10 µM,BT-549,-26.5%
same,GI50,K562,0.0584 µM
same,LC50 (50% net cell kill),K562,> 100 µM
same,TGI,K562,3.82 µM
same,growth at 10 µM,[3],30.8%
same,growth at 10 µM,M14 [4],-7%
same,growth at 0.1 µM,KM12,-36%
same,growth at 10 µM,TK-10 [5],36.6%
same,growth at 0.01 µM,SK-OV-3 [6],47%
same,growth at 1 µM,SN12C,18%
same,growth at 10 µM,SK-MEL-5 [7],-39%
same,growth at 10 µM,SK-OV-3 [8],26%
same,growth at 10 µM,COLO 205 [9],-71.1%
same,growth at 0.001 µM,TK-10 [10],99%
same,growth at 0.001 µM,HCT-116,102%
same,growth at 10 µM,SW-620 [11],11%
same,GI50,NCI-H522 [12],0.027 µM
same,TGI,NCI-H522 [12],0.0846 µM
same,CC50,NCI-H522 [12],3.22 µM
same,growth at 1 µM,NCI-H522 [13],-53%
same,growth at 0.01 µM,SK-MEL-5 [14],19%
same,growth at 1 µM,SF-295 [15],-27%
same,growth at 10 µM,ACHN,22.1%
same,growth at 0.01 µM,OVCAR-3,63%
same,growth at 1 µM,OVCAR-5,81%
same,growth at 10 µM,M14 [16],-17.5%
same,growth at 0.1 µM,SK-MEL-5 [17],-21%
same,growth at 10 µM,SW-620 [18],16.6%
same,growth at 10 µM,HOP-62,32%
same,growth at 0.1 µM,[19],13%
same,growth at 1 µM,IGROV-1,9%
same,growth at 0.01 µM,MDA-MB-231,88%
same,growth at 10 µM,T47D,46.5%
